Consider one compound from ChEMBL document CHEMBL4024800, “α-Amino-β-carboxymuconate-ε-semialdehyde Decarboxylase (ACMSD) Inhibitors as Novel Modulators of De Novo Nicotinamide Adenine Dinucleotide (NAD+) Biosynthesis” (J Med Chem, 2018).

The nature of data set [1]: Cmax in CD1 mouse at 5 mg/kg, po measured up to 8 hrs after dose. Conditions: in vivo. It counts as ADME, organism-based. More on the design: dose 5 mg/kg, route oral. Summed up: (§1)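 Mice dosed orally at 5 mg/kg in 0.5% (w/v) HPMC in water with 5% (v/v) DMSO; blood, liver and kidney concentrations followed to 8 h. AUC0–8h given in h·ng/mL; parameters reported as means.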

For data set [2], the target named is Voltage-gated inwardly rectifying potassium channel KCNH2 (Homo sapiens, UniProt Q12809). Description: Displacement of red fluorescent channel ligand tracer from human ERG expressed in CHO cell membranes. Summed up:
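Fluorescence polarisation kit: membranes from CHO cells stably expressing hERG, with a red fluorescent high-affinity tracer; competitors detected by tracer displacement, seen as lowered polarisation. Final DMSO 1%; E-4031 reference.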

The species named for data set [3] is Homo sapiens. The data set is described as follows: Activity at PPAR (unknown origin). Summed up:
(§2)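 Eight-point serial dilutions tested in an in-house AlphaScreen-based nuclear receptor panel; activity derived from nonlinear regression curves.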

Data set [4] is described as follows: Drug uptake in mouse central nervous system at 5 mg/kg, po. It counts as ADME, organism-based. Conditions: in vivo.
For the next data set, the target named is T1, Cytochrome P450 3A1 (Rattus norvegicus, UniProt P04800).
T1 sequence (P04800 whole entry): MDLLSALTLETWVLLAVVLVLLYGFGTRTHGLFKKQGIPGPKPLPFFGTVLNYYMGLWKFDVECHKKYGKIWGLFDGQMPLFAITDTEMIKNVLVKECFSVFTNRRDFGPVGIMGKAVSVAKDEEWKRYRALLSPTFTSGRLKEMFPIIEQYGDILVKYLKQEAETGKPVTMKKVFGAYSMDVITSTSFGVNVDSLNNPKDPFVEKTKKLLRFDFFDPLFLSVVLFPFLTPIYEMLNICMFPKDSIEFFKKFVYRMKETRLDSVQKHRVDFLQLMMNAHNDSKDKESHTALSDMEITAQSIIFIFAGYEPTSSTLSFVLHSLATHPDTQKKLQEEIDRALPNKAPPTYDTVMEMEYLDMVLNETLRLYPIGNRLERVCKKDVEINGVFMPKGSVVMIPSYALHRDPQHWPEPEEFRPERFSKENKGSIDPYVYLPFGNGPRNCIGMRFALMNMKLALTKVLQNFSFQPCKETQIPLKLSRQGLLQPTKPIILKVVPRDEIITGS
The data set is described as follows: Inhibition of recombinant rat CYP3A1 expressed in baculosomes expression system using fluorogenic-BOMCC as substrate by fluorescent homogeneous assay. It counts as ADME. Summed up:
(§3)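 Recombinant CYP baculosomes with fluorogenic substrates, at concentrations below their Km; homogeneous fluorescence read-out, run in triplicate. IC50 classes: <1 μM potent, 1–10 μM moderate, >10 μM weak or none.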

Data set [5] can be described thus: AUClast in CD1 mouse at 0.5 mg/kg, iv measured up to 24 hrs post dose. It counts as ADME, organism-based. More on the design: dose 0.5 mg/kg, time < 24 hr, route intravenous. Conditions: in vivo. Summed up: (§4)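 Mice given 0.5 mg/kg IV in saline containing 5% (v/v) DMSO and 20% (v/v) PEG400; blood pharmacokinetic parameters reported as means.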
Data set [6] addresses 2-amino-3-carboxymuconate-6-semialdehyde decarboxylase (Homo sapiens, UniProt Q8TDX5). Description: Inhibition of ACMSD in human primary hepatocytes assessed as increase in intracellular NAD+ levels at 5 uM after 48 hrs by NAD/NADH-Glo assay. It counts as cell-based.
The species named for data set [7] is Homo sapiens. The data set is described as follows: Activity at LXR (unknown origin). Summed up:
as §2

Data set [8] can be described thus: Ratio of AUClast in mouse kidney to blood at 5 mg/kg, po measured up to 8 hrs post dose.
The target of a further data set is Cytochrome P450 2C19 (Homo sapiens, UniProt P33261). Description: Inhibition of recombinant human CYP2C19 expressed in baculosomes expression system using fluorogenic-BOMCC as substrate by fluorescent homogeneous assay. It counts as ADME. Summed up:
as §3

A short description of data set [9]: Clearance in CD1 mouse at 0.5 mg/kg, iv measured up to 24 hrs post dose. It counts as ADME, organism-based. Conditions: in vivo. Summed up:
as §4

Data set [10] in a line: AUClast in mouse liver at 5 mg/kg, po measured up to 8 hrs post dose. It counts as ADME, organism-based. On the set-up: dose 5 mg/kg, time < 8 hr, route oral. Summed up:
as §1

Data set [11] in a line: Cytotoxicity against mouse AML-12 cells assessed as reduction in cell viability after 4 hrs by celltiter-glo assay. It counts as cell-based. Conditions: aml-12, 4 h. Summed up: (§5)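 HepG2 or AML12 cells, 5 × 10^3 per well, exposed to compound for 4 h at 37 °C. Viability read as ATP by CellTiter-Glo luminescence; tamoxifen control.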
Data set [12] is described as follows: Solubility of compound in PBS buffer at pH 7.4 after 24 hrs by UV/vis-spectroscopic analysis. It counts as physicochemical. Summed up:
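Compound in PBS pH 7.4 with 1% DMSO mixed, incubated 24 h and vacuum-filtered; filtrate read by UV/vis and relative solubility calculated from summed readings against a standard. Reported in mg/mL.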

The next data set has as its system HepG2. The data set is described as follows: Cytotoxicity against human HepG2 cells assessed as reduction in cell viability after 4 hrs by celltiter-glo assay. It counts as cell-based. Conditions: hepg2, 4 h. Summed up:
as §5

Data set [13] in a line: Apparent passive permeability from apical to basolateral side in MDCK2-MDR1 cells at 3 uM after 90 mins by LC-MS/MS analysis. It counts as ADME, cell-based, Canis lupus familiaris. Conditions: dog, MDCK-MDR1. Summed up: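 MDCKII-MDR1 monolayers, HBSS transport medium pH 7.4; compound 3 μM for 90 min, run with and without a P-gp inhibitor, n = 3. Quantified by LC-MS/MS as analyte/internal-standard peak-area ratio; monolayer integrity checked with Lucifer yellow. Papp given in nm/sec, A>B.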

Data set [14] is described as follows: Drug uptake in mouse central nervous system at 5 mg/kg, po in presence of P-gp inhibitor Elacridar. It counts as ADME, organism-based. To be noted: in vivo.
A further data set deals with Cytochrome P450 3A4 (Homo sapiens, UniProt P08684). Description: Inhibition of recombinant human CYP3A4 expressed in baculosomes expression system using fluorogenic-BOMCC as substrate by fluorescent homogeneous assay. It counts as ADME. Summed up:
as §3

Data set [15] can be described thus: Half life in CD1 mouse at 0.5 mg/kg, iv measured up to 24 hrs post dose. It counts as ADME, organism-based. To be noted: in vivo. Summed up:
as §4

The target in data set [16] is T2, Nuclear receptor subfamily 1 group I member 2 (Homo sapiens, UniProt O75469).
T2 sequence (O75469 whole entry): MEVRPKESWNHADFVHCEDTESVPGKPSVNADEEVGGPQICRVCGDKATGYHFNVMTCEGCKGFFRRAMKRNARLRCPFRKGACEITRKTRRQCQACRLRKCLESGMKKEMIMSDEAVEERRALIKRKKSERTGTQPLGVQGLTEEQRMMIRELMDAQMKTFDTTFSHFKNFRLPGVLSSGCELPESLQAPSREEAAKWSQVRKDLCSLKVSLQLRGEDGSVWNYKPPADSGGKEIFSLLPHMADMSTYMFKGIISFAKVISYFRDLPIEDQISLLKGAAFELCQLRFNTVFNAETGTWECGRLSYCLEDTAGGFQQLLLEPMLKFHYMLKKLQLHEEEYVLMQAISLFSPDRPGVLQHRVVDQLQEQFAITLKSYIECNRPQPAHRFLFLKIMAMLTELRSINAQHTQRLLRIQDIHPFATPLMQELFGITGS
The data set is described as follows: Activity at PXR (unknown origin). Summed up: as §2

A short description of data set [17]: AUClast in mouse blood at 5 mg/kg, po measured up to 8 hrs post dose. It counts as ADME, organism-based. More on the design: time < 8 hr, dose 5 mg/kg, route oral. Summed up:
as §1

The nature of data set [18]: Oral bioavailability in CD1 mouse at 5 mg/kg measured up to 8 hrs after dose. Conditions: in vivo. It counts as ADME, organism-based. Summed up: as §1
For data set [19], the species on record is Homo sapiens. Description: Activity at RXR (unknown origin). Summed up: as §2

Converted amounts (≈) assume the structure as drawn. The source made the active and inactive calls. The rule behind the calls is not given here. Some results are limits rather than exact numbers.

Sequence of 2-amino-3-carboxymuconate-6-semialdehyde decarboxylase (Q8TDX5 whole entry, looked up): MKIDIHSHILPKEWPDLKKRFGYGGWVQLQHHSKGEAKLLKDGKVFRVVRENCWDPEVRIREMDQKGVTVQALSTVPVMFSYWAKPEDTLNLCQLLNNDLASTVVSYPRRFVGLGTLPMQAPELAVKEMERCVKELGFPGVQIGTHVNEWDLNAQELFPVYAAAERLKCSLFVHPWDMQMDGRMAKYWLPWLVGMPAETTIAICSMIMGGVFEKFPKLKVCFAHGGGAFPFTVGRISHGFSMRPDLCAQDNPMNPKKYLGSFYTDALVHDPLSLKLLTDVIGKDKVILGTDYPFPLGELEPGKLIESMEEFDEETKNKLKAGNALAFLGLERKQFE
Sequence of Voltage-gated inwardly rectifying potassium channel KCNH2 (Q12809 whole entry): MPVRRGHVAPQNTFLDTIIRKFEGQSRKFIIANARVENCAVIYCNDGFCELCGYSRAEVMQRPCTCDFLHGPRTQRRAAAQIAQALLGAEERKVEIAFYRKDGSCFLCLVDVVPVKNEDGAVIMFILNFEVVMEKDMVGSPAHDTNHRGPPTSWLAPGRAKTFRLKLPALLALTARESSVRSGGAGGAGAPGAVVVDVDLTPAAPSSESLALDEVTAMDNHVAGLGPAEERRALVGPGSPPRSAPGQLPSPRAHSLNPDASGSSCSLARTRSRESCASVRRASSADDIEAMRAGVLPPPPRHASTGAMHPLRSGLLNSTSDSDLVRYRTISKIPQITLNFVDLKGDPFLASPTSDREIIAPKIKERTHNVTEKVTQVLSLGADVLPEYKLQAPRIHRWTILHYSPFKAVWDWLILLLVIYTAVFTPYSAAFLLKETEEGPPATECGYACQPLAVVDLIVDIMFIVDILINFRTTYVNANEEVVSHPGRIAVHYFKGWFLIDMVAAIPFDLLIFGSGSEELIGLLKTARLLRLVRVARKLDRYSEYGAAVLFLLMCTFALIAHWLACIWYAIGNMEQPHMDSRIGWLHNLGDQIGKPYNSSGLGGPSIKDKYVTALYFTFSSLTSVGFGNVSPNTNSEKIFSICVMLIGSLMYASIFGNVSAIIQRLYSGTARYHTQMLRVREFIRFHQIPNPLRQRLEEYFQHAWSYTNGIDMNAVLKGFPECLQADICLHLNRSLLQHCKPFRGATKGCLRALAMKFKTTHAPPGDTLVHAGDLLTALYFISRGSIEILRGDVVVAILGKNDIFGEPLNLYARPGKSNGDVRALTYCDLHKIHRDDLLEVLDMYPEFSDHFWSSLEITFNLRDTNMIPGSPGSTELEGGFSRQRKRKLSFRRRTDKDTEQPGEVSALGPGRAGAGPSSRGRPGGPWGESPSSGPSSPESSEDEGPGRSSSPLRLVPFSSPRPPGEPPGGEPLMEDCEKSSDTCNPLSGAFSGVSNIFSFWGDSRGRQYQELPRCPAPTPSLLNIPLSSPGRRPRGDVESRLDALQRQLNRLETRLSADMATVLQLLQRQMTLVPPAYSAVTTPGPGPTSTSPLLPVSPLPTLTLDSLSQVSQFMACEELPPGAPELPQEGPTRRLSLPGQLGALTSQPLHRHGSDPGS
Sequence of Cytochrome P450 2C19 (P33261 whole entry): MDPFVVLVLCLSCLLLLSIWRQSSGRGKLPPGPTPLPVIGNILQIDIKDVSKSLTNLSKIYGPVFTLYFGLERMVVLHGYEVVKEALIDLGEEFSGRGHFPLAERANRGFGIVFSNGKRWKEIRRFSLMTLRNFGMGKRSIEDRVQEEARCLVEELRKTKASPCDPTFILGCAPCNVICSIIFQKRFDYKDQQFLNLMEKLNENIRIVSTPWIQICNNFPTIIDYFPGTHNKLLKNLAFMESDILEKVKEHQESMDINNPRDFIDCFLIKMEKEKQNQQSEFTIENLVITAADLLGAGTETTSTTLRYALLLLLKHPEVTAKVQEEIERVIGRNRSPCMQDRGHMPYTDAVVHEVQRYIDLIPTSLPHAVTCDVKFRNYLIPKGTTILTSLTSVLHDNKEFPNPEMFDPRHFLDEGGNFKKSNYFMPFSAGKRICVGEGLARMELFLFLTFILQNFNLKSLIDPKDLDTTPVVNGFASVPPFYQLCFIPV
Sequence of Cytochrome P450 3A4 (P08684 whole entry): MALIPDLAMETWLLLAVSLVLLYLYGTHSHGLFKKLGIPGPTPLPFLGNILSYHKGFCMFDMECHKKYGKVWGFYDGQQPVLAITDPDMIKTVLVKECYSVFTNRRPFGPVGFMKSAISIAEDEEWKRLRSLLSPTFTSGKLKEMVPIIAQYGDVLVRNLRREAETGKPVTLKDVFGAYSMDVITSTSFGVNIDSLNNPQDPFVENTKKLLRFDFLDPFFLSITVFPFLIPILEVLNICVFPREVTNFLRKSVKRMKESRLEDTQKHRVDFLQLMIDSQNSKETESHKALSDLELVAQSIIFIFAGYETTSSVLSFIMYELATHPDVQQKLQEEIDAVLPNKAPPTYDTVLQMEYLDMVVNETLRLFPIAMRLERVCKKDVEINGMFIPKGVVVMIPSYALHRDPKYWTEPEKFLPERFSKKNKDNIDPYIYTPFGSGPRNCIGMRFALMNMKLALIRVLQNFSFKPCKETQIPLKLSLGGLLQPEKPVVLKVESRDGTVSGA

Turning to `N#Cc1c(-c2cccs2)nc(SCc2cccc(CC(=O)O)c2)[nH]c1=O`, the Cmax in [1] worked out at 2570 ng/mL. Besides, the “inhibition (INH)” value in data set [2] is on record as “Not Active”. Besides, the outcome in the data set filed under Homo sapiens [3], in the data set filed under Homo sapiens [7] and in the data set listed under Homo sapiens [19] was inactive. Also, the Drug uptake entry in data set [4] and in data set [14] was “Not Active” each time. Further, the IC50 on Cytochrome P450 3A1, at Cytochrome P450 2C19 and on Cytochrome P450 3A4 was over 10 µM throughout. In addition, in data set [5], the AUC(0-t) at 24 h was found to be 10700 ng·h/mL. In addition, the inhibition result in [6] was “Active”. Also, in [8], the Kp at 8 h turned out to be 2.9. Further, the clearance in data set [9] is 0.78 mL/min/kg. Moreover, the values for the AUC(0-t) at 8 h in data set [10] and in data set [17] were 19200 ng·h/mL and 12700 ng·h/mL, respectively. Also, the Activity entry in [11] was “Non-Toxic”; in the data set on HepG2, “Non-Toxic”; in data set [16], “Not Active”. In addition, the concentration in solution in data set [12] (solubility at 24 h) was 800 µg/mL (≈ 2090 µM). For the same compound, the Papp A→B at 1.5 h, 3 µM in data set [13] came to 0.456 ×10⁻⁶ cm/s. The compound further gave a half-life in data set [15] of 5.33 h. The compound further showed a bioavailability in data set [18] of 12%.
